Data set [1] deals with Plasmodium falciparum. In words: Antimalarial activity against chloroquine-sensitive Plasmodium falciparum D6 assessed as inhibition of parasite growth after 72 hrs by parasite LDH release assay. In kind it is functional, organism-based. Particulars: D6, 72 h; call rule not given here. An outline of the steps: (§1)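 Asexual P. falciparum cultures at 2% parasitemia and 2% hematocrit in RPMI 1640 with 10% human serum and amikacin were added to serially diluted compound. Plates were incubated 72 h at 37 °C under 90% N2/5% O2/5% CO2. Growth was read by pLDH: Malstat reagent 30 min at room temperature, then NBT/PES 1 h in the dark. IC50 taken from dose-response curves; chloroquine and pyrimethamine controls.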

A short description of data set [2]: Selectivity index, ratio of IC50 for African green monkey Vero cells to IC50 for chloroquine-sensitive Plasmodium falciparum D6. In kind it is toxicity, cell-based. Particulars: read-out: Ratio IC50. An outline of the steps:
(§2)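 Vero cells seeded at 25,000 cells/well and grown 24 h, then exposed to a range of compound concentrations for 48 h. Viability measured by Neutral Red uptake; IC50 from dose-response curves. SI calculated as Vero IC50 divided by antiplasmodial IC50 for the named strain.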

Data set [3] has as its system Plasmodium falciparum. Nature of the data set: Antimalarial activity against chloroquine-resistant Plasmodium falciparum W2 assessed as inhibition of parasite growth after 72 hrs by parasite LDH release assay. Format: functional, organism-based. Particulars: W2, 72 h. An outline of the steps: as §1
(In general: Release of lactate dehydrogenase indicates damage to the cell membrane.)

Data set [4] can be described thus: Selectivity index, ratio of IC50 for African green monkey Vero cells to IC50 for chloroquine-resistant Plasmodium falciparum W2. Format: toxicity, cell-based. Particulars: read-out: Ratio IC50. An outline of the steps: as §2
The test system of data set [5] is Vero. Nature of the data set: Cytotoxicity against African green monkey Vero cells after 72 hrs by neutral red assay. In kind it is cell-based, Chlorocebus sabaeus. Particulars: vero; in the assay text read “after 48 hrs” for “after 72 hrs”. The method, boiled down: (§3)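 Vero cells (monkey kidney […]) were seeded at 25,000 cells/well and incubated 24 h, then exposed to a range of compound concentrations for 48 h. Viable cells were counted by Neutral Red assay, and IC50 was obtained from dose-response curves.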

Data set [6] concerns Vero. In words: Cytotoxicity against African green monkey Vero cells up to 20 uM after 72 hrs by neutral red assay. Format: cell-based. Particulars: chlorocebus sabaeus, 48 h, in the assay text read “48 hrs” for “72 hrs”. An outline of the steps:
as §3

A short description of data set [7]: Resistance index, ratio of IC50 for chloroquine-resistant Plasmodium falciparum W2 to IC50 for chloroquine-sensitive Plasmodium falciparum D6. Format: functional.
For data set [8], the system named is Plasmodium berghei. Nature of the data set: Antimalarial activity against Plasmodium berghei infected in mouse assessed as reduction in parasitemia at 100 mg/kg/day, po dosed on days 0, 1 and 2 post infection measured on day 5. Particulars: 120 h. Format: functional. The method, boiled down: (§4)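 P. berghei-infected mice were given the compound orally at 11.1, 33.3 or 100 mg/kg × 3 days. Vehicle and chloroquine groups were included. Parasitemia was read on days 5 and 7, and % suppression was calculated with mean parasitemia in the vehicle control taken as 100%. Mean survival time was also recorded.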

The subject of data set [9] is Plasmodium berghei. In words: Antimalarial activity against Plasmodium berghei infected in mouse assessed as reduction in parasitemia at 11.1 mg/kg/day, po dosed on days 0, 1 and 2 post infection measured on day 5. The note with it: 120 h. In kind it is functional. An outline of the steps: as §4
The subject of data set [10] is Plasmodium berghei. In words: Antimalarial activity against Plasmodium berghei infected in mouse assessed as reduction in parasitemia at 33.3 mg/kg/day, po dosed on days 0, 1 and 2 post infection measured on day 5. In kind it is functional. The note with it: 120 h. The method, boiled down: as §4
Data set [11] has as its system Plasmodium berghei. In words: Antimalarial activity against Plasmodium berghei infected in mouse assessed as reduction in parasitemia at 100 mg/kg/day, po dosed on days 0, 1 and 2 post infection measured on day 7. Particulars: 168 h. Format: functional. The method, boiled down: as §4
Data set [12] deals with Plasmodium berghei. In words: Antimalarial activity against Plasmodium berghei infected in mouse assessed as reduction in parasitemia at 33.3 mg/kg/day, po dosed on days 0, 1 and 2 post infection measured on day 7. Format: functional. The note with it: 168 h. The method, boiled down:
as §4

In data set [13] the test system is Plasmodium berghei. In words: Antimalarial activity against Plasmodium berghei infected in mouse assessed as mean survival time at 100 mg/kg/day, po dosed on days 0, 1 and 2 post infection. In kind it is functional. The method, boiled down: (§5)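 P. berghei-infected mice dosed orally with test agent at 11.1, 33.3 or 100 mg/kg, once daily for 3 days; vehicle and chloroquine controls. Mean survival time recorded; parasitemia on days 5 and 7 expressed as % suppression, taking mean vehicle-control parasitemia as 100%.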

The test system of data set [14] is Plasmodium berghei. Nature of the data set: Antimalarial activity against Plasmodium berghei infected in mouse assessed as mean survival time at 11.1 mg/kg/day, po dosed on days 0, 1 and 2 post infection. In kind it is functional. The method, boiled down:
as §5

In data set [15] the test system is Plasmodium berghei. In words: Antimalarial activity against Plasmodium berghei infected in mouse assessed as mean survival time at 33.3 mg/kg/day, po dosed on days 0, 1 and 2 post infection. Format: functional. The method, boiled down: as §5

SMILES strings stand for the structures. Bounds are passed on as bounds.

Data on one compound can be found in ChEMBL document CHEMBL3351898, “4-Aminoquinoline-pyrimidine hybrids: synthesis, antimalarial activity, heme binding and docking studies” (Eur J Med Chem, 2015).

One may read the IC50 as the concentration that gives 50% inhibition. Usually inhibition in vivo stands for the drop in the measured response relative to a control, in per cent.

For the compound `COc1cc(Nc2ccnc(NCCNc3ccnc4cc(Cl)ccc34)n2)cc(OC)c1`, the IC50 is 33 nM in the data set with Plasmodium falciparum [1], 58 nM with Plasmodium falciparum [3] and “Not Active” in the data set on Vero [5]. Also, the selectivity ratio is greater than 606 in data set [2] and greater than 345 in data set [4]. In the data set on Vero [6], the Activity result was “Non-toxic”. Besides, the Ratio IC50 in data set [7] stood at 1.75. Also, the inhibition in vivo at 100 mg/kg/day with Plasmodium berghei [8] stood at 42.1%; with Plasmodium berghei [11], 10.4%. In the data set with Plasmodium berghei [9], the inhibition in vivo at 11.1 mg/kg/day came to 1.77%. Also, the inhibition in vivo at 33.3 mg/kg/day in the data set with Plasmodium berghei [10] was 15.1%; with Plasmodium berghei [12], 6.2%. The values for the MST in the data set with Plasmodium berghei [13], in the data set on Plasmodium berghei [14] and in the data set with Plasmodium berghei [15] were 9 days, 5 days and 8.6 days, respectively.
